The text below walks through data of ChEMBL document CHEMBL3526053, “Species-dependent uptake of glycylsarcosine but not oseltamivir in Pichia pastoris expressing the rat, mouse, and human intestinal peptide transporter PEPT1” (Drug Metab Dispos, 2012).

Common to all, as to format: ADME
In data set [1] the target is T1, Solute carrier family 15 member 1 (Homo sapiens, UniProt P46059).
T1 sequence (P46059 whole entry): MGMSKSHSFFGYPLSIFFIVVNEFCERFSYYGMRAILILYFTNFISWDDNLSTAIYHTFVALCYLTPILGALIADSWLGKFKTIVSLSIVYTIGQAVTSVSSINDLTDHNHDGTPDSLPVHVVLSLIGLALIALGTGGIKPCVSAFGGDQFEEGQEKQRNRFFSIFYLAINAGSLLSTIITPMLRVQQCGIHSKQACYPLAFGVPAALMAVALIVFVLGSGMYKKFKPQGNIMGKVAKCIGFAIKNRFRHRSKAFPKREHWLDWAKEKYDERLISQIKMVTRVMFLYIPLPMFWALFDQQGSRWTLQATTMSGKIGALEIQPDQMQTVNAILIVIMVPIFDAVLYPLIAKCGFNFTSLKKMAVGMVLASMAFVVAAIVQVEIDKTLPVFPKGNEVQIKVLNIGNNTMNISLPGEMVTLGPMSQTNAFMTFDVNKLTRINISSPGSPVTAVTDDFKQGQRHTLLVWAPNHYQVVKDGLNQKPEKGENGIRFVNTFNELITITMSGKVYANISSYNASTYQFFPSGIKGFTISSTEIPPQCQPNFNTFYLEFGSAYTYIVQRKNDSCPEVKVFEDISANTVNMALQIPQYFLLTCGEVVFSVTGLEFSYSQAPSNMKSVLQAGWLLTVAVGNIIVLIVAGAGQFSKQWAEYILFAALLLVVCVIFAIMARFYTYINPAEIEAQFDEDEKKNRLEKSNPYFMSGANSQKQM
In words: Drug uptake in Pichia pastoris GS115 expressing human recombinant PEPT1 at 5 uM after 30s by dual-channel liquid scintillation counting analysis in presence of cephradine relative to control. As to conditions: 0.5 min. In short, it runs like this: (§1)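 [3H]GlySar 5.0 µM final, 30-s uptake at 24°C in 100 mM potassium phosphate pH 6.5, with or without a potential inhibitor at 10 mM. Cells are methanol-induced transformants. Values are vector-subtracted and expressed as percent of buffer control. Mean ± SE (n=3). ANOVA with Dunnett's test.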

The target of data set [2] is T2, Solute carrier family 15 member 1 (Mus musculus, UniProt Q9JIP7).
T2 sequence (Q9JIP7 whole entry): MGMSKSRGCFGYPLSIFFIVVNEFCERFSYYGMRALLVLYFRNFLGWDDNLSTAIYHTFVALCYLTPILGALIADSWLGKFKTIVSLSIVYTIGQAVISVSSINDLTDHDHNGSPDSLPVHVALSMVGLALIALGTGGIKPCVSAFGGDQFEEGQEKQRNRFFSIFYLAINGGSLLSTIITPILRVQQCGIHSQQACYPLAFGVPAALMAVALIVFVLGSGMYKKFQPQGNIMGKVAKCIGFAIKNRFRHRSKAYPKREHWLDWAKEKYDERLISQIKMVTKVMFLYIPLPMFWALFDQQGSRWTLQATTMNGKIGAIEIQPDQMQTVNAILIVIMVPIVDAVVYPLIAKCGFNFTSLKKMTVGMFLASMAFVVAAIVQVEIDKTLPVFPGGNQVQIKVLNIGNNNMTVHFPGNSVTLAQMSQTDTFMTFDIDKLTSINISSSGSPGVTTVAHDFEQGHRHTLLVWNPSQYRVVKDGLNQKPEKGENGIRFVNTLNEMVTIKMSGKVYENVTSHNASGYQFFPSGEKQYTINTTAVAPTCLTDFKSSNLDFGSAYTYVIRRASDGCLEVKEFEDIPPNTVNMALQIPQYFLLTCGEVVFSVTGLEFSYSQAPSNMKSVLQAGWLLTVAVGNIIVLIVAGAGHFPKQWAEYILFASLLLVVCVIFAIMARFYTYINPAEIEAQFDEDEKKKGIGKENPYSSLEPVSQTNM
Briefly: Drug uptake in Pichia pastoris GS115 expressing mouse recombinant PEPT1 at 5 uM after 30s by dual-channel liquid scintillation counting analysis in presence of TEA relative to control. As to conditions: 0.5 min. In short, it runs like this: as §1

In data set [3] the target is T3, Solute carrier family 15 member 1 (Rattus norvegicus, UniProt P51574).
T3 sequence (P51574 whole entry): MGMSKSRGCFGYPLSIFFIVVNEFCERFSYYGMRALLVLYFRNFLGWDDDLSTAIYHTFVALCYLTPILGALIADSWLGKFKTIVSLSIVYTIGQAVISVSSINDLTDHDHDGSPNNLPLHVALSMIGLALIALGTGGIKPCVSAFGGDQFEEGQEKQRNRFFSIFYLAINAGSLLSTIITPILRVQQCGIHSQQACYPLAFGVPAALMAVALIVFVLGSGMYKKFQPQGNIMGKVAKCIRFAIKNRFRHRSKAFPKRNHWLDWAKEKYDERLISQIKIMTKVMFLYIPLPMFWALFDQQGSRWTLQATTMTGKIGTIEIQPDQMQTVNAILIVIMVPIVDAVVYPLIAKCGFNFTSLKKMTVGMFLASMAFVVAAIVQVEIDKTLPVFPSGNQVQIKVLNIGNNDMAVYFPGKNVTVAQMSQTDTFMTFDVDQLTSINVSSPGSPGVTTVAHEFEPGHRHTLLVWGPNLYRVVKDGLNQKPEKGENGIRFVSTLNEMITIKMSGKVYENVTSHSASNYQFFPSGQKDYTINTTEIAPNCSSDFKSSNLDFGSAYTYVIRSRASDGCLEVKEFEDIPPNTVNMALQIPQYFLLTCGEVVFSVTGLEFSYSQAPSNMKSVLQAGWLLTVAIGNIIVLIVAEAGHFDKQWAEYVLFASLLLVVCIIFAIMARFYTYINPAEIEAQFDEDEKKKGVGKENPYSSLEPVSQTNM
In words: Drug uptake in Pichia pastoris GS115 expressing rat recombinant PEPT1 at 5 uM after 30s by dual-channel liquid scintillation counting analysis in presence of cefazolin relative to control. As to conditions: 0.5 min. In short, it runs like this: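 Rat PEPT1 (pPIC3.5K-rPept1) in GS115 His+Mut+ transformant, methanol-induced 20-24 hr in BMMY at 30°C, washed into 100 mM potassium phosphate pH 6.5. [3H]GlySar final 5.0 µM with inhibitor at 10 mM, 30 sec at 24°C. Counts taken by liquid scintillation after 24 hr standing. Values are vector-subtracted and given as % of buffer control. Mean ± SE, n=3.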

The next data set deals with T4, PEPT1 (Homo sapiens, UniProt P46059).
T4 sequence (P46059 whole entry): T1 sequence (P46059 whole entry)
Briefly: Drug uptake in Pichia pastoris GS115 expressing human recombinant PEPT1 at 5 uM after 30s by dual-channel liquid scintillation counting analysis relative to vector control. As to conditions: read-out: FC. The method in brief:
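5.0 µM radiolabelled substrate uptake for 30 s at 24°C in pH 6.5 phosphate buffer by induced transformants. Radioactivity is counted by liquid scintillation and normalised to OD600. Results are compared with pPIC3.5K vector-alone cells. Mean ± SE (n=6).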

The target in data set [4] is T1, Solute carrier family 15 member 1. Briefly: Drug uptake in Pichia pastoris GS115 expressing human recombinant PEPT1 at 5 uM after 30s by dual-channel liquid scintillation counting analysis in presence of SITS relative to control. As to conditions: 0.5 min. The method in brief:
as §1

The target in data set [5] is T2, Solute carrier family 15 member 1. Briefly: Drug uptake in Pichia pastoris GS115 expressing mouse recombinant PEPT1 at 5 uM after 30s by dual-channel liquid scintillation counting analysis in presence of cefadroxil relative to control. As to conditions: 0.5 min. The method in brief: as §1

On to `[3H]C(C(=O)O)N(C)C(=O)CN` (stereo unspecified), for which the Drug uptake in data set [1] came out at 23.2%; in data set [2], 83.7%; in data set [3], 93.7%; in data set [4] it was 127%; in data set [5] it was 16.7%. Further, the uptake ratio at 0.5 min, 5 µM at PEPT1 came to 23.
